Our source for the Kis, Kii and NI values is ChEMBL document CHEMBL1133111, “Structure-based discovery of small molecule inhibitors targeted to protein tyrosine phosphatase 1B” (J Med Chem, 2000).

Values joined by “and” are separate entries in the source; they are usually repeats but may differ in a detail not shown here. Equal entries are not always repeated.

Assay [1] addresses T1, Tyrosine-protein phosphatase non-receptor type 1 (Homo sapiens) (UniProt P18031).
T1 sequence (whole entry): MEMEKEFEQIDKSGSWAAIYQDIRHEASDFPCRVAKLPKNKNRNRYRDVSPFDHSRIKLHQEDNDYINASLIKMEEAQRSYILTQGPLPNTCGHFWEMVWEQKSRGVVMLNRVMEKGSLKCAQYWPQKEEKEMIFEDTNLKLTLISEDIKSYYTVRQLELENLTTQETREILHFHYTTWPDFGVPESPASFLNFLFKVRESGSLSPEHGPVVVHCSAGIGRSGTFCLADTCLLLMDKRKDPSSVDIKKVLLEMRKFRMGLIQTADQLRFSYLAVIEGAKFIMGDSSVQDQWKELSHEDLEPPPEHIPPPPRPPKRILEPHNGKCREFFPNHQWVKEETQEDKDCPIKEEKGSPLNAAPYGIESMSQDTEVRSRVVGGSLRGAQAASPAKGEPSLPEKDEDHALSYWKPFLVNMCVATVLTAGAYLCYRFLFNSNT
Put plainly: Inhibitory activity against protein tyrosine phosphatases (PTP1B) (Kis=slope inhibitory constant). In outline: (§1)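 Recombinant enzymes used: human PTP1B and LAR bearing both PTPase domains. Compounds were dissolved in DMSO, with 10% DMSO final in all reactions. Buffer was 50 mM 3,3-dimethylglutarate, pH 7.0, ionic strength 0.15 M set with NaCl, at 30 °C. Initial rates of pNPP hydrolysis were measured at eight substrate levels (0.2–5 Km) and three fixed inhibitor levels. Reactions were quenched with NaOH and read at A405 (ε 18 000 M⁻¹ cm⁻¹), correcting for non-enzymatic hydrolysis. Kis (slope) and Kii (intercept) were obtained from steady-state kinetics.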

Assay [2] concerns the target Dual specificity protein phosphatase 3 (Homo sapiens) (UniProt P51452). The experiment in a line: Inhibitory activity against human recombinant vaccinia H1 related phosphatase (Dual specificity protein phosphatase 3). In outline:
(§2)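 Recombinant enzymes: human PTP1B; human PTPα intracellular fragment with both PTPase domains, cleaved from GST fusion; LAR with both PTPase domains; VHR purified to homogeneity. pNPP hydrolysis at 30 °C, pH 7.0, 50 mM 3,3-dimethylglutarate, ionic strength 0.15 M (NaCl), 10% DMSO final. Quenched with 1 N NaOH, A405 read. Ki from eight pNPP levels (0.2–5 Km) at three inhibitor concentrations.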

Assay [3] concerns the target Receptor-type tyrosine-protein phosphatase F (Rattus norvegicus) (UniProt Q64604). Put plainly: (§3) Inhibitory activity against rat recombinant leukocyte-common antigen-related molecule (LAR). In outline:
as §2

The target of assay [4] is Receptor-type tyrosine-protein phosphatase alpha (Homo sapiens) (UniProt P18433). The experiment in a line: Inhibitory activity against protein tyrosine phosphatases alpha (PTP alpha). In outline:
as §2

For assay [5], the target named is Receptor-type tyrosine-protein phosphatase F (Rattus norvegicus) (UniProt Q64604). Described as §3. A digest of the protocol:
as §1
The source holds these as a separate data set.

For assay [6], the target named is T1, Tyrosine-protein phosphatase non-receptor type 1 (Homo sapiens). The experiment in a line: Inhibitory activity against protein tyrosine phosphatases (PTP1B) (Kii=intercept inhibitory constant). In outline:
as §1

Assay [7] shares this target. The experiment in a line: Inhibitory activity against protein tyrosine phosphatases (PTP1B); no inhibition at 1 mM.

Receptor-type tyrosine-protein phosphatase alpha (Homo sapiens), sequence (P18433 20-802 limits assumed): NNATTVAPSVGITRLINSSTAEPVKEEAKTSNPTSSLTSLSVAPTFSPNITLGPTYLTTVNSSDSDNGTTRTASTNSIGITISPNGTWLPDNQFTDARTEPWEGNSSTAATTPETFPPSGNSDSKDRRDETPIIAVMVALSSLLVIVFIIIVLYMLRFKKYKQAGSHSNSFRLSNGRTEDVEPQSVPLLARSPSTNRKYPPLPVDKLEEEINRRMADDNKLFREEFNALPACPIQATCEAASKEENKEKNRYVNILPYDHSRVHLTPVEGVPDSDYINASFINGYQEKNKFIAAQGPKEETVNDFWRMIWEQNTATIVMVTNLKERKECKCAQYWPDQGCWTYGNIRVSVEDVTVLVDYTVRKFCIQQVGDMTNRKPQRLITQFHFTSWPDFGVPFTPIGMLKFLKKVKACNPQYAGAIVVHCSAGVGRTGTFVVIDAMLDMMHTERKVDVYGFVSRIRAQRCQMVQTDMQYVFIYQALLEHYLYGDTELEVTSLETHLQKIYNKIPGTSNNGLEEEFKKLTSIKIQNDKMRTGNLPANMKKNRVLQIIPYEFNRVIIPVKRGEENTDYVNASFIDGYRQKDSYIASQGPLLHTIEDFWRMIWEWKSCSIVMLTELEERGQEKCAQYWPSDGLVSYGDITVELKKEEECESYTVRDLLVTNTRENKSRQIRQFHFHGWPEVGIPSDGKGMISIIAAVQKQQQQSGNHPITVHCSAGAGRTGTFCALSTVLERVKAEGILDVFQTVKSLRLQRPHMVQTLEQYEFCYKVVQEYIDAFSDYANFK
Receptor-type tyrosine-protein phosphatase F (Rattus norvegicus), sequence (Q64604 whole entry): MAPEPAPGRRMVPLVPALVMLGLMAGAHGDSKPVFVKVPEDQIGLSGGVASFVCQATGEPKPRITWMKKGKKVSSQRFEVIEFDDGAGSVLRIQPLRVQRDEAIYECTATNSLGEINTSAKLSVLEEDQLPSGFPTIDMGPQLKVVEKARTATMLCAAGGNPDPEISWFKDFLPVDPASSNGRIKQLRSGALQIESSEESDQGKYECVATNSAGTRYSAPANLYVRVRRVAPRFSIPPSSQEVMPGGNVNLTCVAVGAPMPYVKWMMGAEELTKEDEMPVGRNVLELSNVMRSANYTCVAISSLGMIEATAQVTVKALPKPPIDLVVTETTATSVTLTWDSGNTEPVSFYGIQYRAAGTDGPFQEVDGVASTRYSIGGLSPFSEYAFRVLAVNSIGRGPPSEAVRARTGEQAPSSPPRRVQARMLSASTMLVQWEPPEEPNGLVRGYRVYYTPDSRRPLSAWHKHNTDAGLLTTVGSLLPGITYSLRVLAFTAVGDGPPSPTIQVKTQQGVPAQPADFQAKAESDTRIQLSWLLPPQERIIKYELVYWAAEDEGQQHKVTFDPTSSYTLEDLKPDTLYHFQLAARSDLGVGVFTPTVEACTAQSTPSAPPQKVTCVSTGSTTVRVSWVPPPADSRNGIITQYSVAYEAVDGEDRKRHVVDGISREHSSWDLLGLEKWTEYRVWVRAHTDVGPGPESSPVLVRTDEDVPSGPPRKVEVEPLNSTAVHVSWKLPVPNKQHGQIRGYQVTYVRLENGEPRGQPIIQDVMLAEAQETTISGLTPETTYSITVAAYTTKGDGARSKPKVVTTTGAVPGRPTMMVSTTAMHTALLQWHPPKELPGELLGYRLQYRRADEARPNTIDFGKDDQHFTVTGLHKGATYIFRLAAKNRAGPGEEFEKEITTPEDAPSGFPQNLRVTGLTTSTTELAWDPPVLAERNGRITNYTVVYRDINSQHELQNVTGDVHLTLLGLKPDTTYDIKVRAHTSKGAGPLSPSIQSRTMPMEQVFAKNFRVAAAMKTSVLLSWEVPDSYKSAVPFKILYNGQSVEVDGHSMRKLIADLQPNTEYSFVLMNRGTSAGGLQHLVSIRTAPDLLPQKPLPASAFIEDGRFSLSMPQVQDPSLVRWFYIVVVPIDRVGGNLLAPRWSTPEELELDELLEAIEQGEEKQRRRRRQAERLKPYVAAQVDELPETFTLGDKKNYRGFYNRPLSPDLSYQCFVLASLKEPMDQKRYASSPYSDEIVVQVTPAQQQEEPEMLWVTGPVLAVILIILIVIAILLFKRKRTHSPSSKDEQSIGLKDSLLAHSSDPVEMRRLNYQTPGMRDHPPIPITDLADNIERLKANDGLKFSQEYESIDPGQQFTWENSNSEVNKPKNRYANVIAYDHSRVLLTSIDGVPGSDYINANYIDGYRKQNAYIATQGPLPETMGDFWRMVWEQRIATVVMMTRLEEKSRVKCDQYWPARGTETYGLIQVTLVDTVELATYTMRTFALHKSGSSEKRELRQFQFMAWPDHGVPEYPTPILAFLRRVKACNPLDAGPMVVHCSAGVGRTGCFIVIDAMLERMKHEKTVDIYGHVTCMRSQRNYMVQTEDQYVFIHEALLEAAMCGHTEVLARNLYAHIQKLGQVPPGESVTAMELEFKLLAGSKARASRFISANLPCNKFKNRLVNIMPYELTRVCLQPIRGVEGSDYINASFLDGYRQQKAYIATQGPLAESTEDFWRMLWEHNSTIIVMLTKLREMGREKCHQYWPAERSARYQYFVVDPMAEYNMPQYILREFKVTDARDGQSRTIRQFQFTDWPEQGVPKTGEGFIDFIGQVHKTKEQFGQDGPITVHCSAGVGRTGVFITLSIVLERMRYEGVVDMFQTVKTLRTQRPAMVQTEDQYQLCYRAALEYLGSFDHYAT
Dual specificity protein phosphatase 3 (Homo sapiens), sequence (P51452 whole entry, looked up, the tested form may be a part): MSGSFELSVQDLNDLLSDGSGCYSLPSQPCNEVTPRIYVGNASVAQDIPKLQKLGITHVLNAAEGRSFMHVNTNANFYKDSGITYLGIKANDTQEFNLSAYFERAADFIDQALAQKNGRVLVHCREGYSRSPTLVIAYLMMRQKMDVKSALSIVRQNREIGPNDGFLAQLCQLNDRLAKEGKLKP

Consider `O=[N+]([O-])c1ccc(OS(=O)(=O)O)cc1`, for which the Kis in assay [1] worked out at 10000 µM.
For `O=S(=O)(O)c1ccc2c3c(ccc2c1)CCCC3`, the Kis in assay [2] was > 1000 µM; in assay [3] it was > 1000 µM; in assay [4], 410 µM; in assay [1], 240 µM.
Take `O=C(O)c1ccc(Oc2ccc(C(=O)c3ccc4c(c3)C(=O)OC4=O)cc2)cc1`: the Kis in assay [2] is > 1000 µM; in assay [3], > 1000 µM; in assay [4], > 1000 µM; in assay [1], 510 µM.
Molecule `O=C(O)c1ccccc1O` had a Kis in assay [1] of 19400 µM.
As for `O=C1c2ccccc2-c2cc([N+](=O)[O-])cc3cccc1c23`, the Kis was > 100 µM in assay [2]; 68 µM and 57 µM in assay [3]; > 100 µM in assay [4]; 21 µM in assay [1].
`O=S(=O)(O)Oc1c2ccccc2c2ccc3c(OS(=O)(=O)O)c4ccccc4c4ccc1c2c34`: the Kis in assay [2] is > 100 µM; in assay [3], > 100 µM; in assay [4] it was > 100 µM; in assay [1], 39 µM.
On to `O=C(/C=C/c1cccc([N+](=O)[O-])c1)c1c(O)nc2cc([N+](=O)[O-])ccc2c1-c1ccccc1`, for which the Kis in assay [2] was > 100 µM; in assay [3], > 100 µM; in assay [4], > 100 µM; in assay [1], 54 µM.
`O=C(CSc1nnc(Nc2ccc(F)cc2)s1)c1ccc(Cl)cc1`: the Kis in assay [2] is > 100 µM; in assay [3], 53 µM; in assay [4], 57 µM; in assay [1], 110 µM. Moreover, the Kii in assay [5] worked out at 92 µM; in assay [6], 131 µM.
`Cc1ccc2c(c1)nc(S)n2CNc1ccc(C(=O)O)c(O)c1` yielded a Kis in assay [1] of 750 µM.
Still for that read-out and setting: the value for `C[C@]12CC[C@@H]3c4ccc(OS(=O)(=O)O)cc4CC[C@H]3[C@@H]1CCC2=O` was 2100 µM.
For the molecule `O=C(O)c1cc(NCn2c(S)nc3ccccc32)ccc1O`, the Kis was > 100 µM in assay [2], > 100 µM in assay [3], 180 µM in assay [4] and 61 µM in assay [1].
For `C[C@]12CC[C@@H]3c4ccc(OS(=O)(=O)O)cc4CC[C@H]3[C@@H]1CC[C@@H]2O`, the NI entry in assay [7] is “no inhibition at 1 mM”.
